Data: paper PMC8360185 (Chembiochem, 2021)

Tested on: FKBP12-NLuc or FKBP51-NLuc
Assay type: cell-based, human
Settings: 1 µM Elacridar, 20 nM tracer 2b or 200 nM tracer 2c
In short: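 HEK293T cells expressing C-terminal FKBP-NanoLuc fusions were resuspended in Opti-MEM at 4.6×105 (transient) or 1.81×10^6 cells/mL (stable). Tracer was added from an eightfold stock, and test compound in DMSO was 1:2 serially diluted. Plates were incubated 2 h at 37 °C, then 15 min at RT. NanoGlo substrate (1:664) and extracellular NanoLuc inhibitor (1:2000) were added, with donor read at 450 nm and acceptor at 660 nm after 3 min.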

| Compound | effect of Elacridar on NanoBRET activity |
| --- | --- |
| C=CC[C@@H]1/C=C(\C)C[C@H](C)C[C@H](OC)[C@H]2O[C@@](O)(C(=O)C(=O)N3CCCC[C@H]3C(=O)O[C@H](/C(C)=C/[C@@H]3CC[C@@H](O)[C@H](OC)C3)[C@H](C)[C@@H](O)CC1=O)[C@H](C)C[C@@H]2OC [FK506] | did not affect |
| COc1ccc(CC[C@@H](OC(=O)[C@@H]2CCCCN2C(=O)[C@H](c2cc(OC)c(OC)c(OC)c2)C2CCCCC2)c2cccc(OCCN3CCOCC3)c2)cc1OC [SAFit2] | did not affect |
